Columns and labels:
DU-145 = assay: Cytotoxicity against human DU145 cells after 48 hrs by SRB assay; type: functional, cell-based; conditions: Homo sapiens, DU-145, 48 h; for CC50: read-out: LC50 (the source's name)
Outline: (§1)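 Cells grown in RPMI 1640 with 10% FBS and penicillin/streptomycin at 37 °C and 5% CO₂, trypsinized, then seeded at 5 × 10³/well. After 18 h drug-free attachment, samples in DMSO/EtOH/PBS (0.5:0.5:99) were added for 48 h continuous exposure. Cells were fixed with cold TCA (1 h, 4 °C) and stained with SRB (10 min). Tris-solubilized stain read at 490 nm. Triplicate wells, mean ± SD; GI₅₀ derived.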

LNCaP = assay: Cytotoxicity against human LNcaP cells after 48 hrs by SRB assay; type: functional; conditions: for CC50: read-out: LC50 (the source's name); outline: as §1
[1] = Cytotoxicity against human IGROV cells after 48 hrs by SRB assay; type: functional; conditions: for CC50: read-out: LC50 (the source's name); outline: as §1
[2] = Cytotoxicity against human IGROV-ET cells after 48 hrs by SRB assay; type: functional; conditions: for CC50: read-out: LC50 (the source's name); outline: as §1
SK-MEL-28 = assay: Cytotoxicity against human SK-MEL-28 cells after 48 hrs by SRB assay; type: functional, cell-based; conditions: Homo sapiens, SK-MEL-28, 48 h; for CC50: read-out: LC50 (the source's name); outline: as §1
A549 = assay: Cytotoxicity against human A549 cells after 48 hrs by SRB assay; type: functional, cell-based; conditions: Homo sapiens, A549, 48 h; for GI50: read-out: GI50; outline: as §1
K562 = assay: Cytotoxicity against human K562 cells after 48 hrs by SRB assay; type: functional; conditions: K562, 48 h; for CC50: read-out: LC50 (the source's name); outline: as §1
PANC-1 = assay: Cytotoxicity against human PANC1 cells after 48 hrs by SRB assay; type: functional; conditions: PANC-1, 48 h; for CC50: read-out: LC50 (the source's name); outline: as §1
HT-29 = assay: Cytotoxicity against human HT29 cells after 48 hrs by SRB assay; type: functional, cell-based; conditions: Homo sapiens, HT-29, 48 h; for CC50: read-out: LC50 (the source's name); outline: as §1
LoVo [3] = assay: Cytotoxicity against human LoVo cells after 48 hrs by SRB assay; type: functional; conditions: for CC50: read-out: LC50 (the source's name)
LoVo [4] = assay: Cytotoxicity against human doxorubicin resistant LoVo cells after 48 hrs by SRB assay; type: functional; conditions: for CC50: read-out: LC50 (the source's name); outline: as §1
HeLa = assay: Cytotoxicity against human HeLa cells after 48 hrs by SRB assay; type: functional; conditions: read-out: LC50 (the source's name); outline: as §1
[5] = Cytotoxicity against human HeLa-APL cells after 48 hrs by SRB assay; type: functional; outline: as §1
SK-BR-3 = assay: Cytotoxicity against human SKBR3 cells after 48 hrs by SRB assay; type: functional; conditions: SK-BR-3, 48 h; for GI50: read-out: GI50; for CC50: read-out: LC50 (the source's name); outline: as §1

Compound	CC50 (DU-145) [µM]	GI50 (LNCaP) [µM]	TGI (LNCaP) [µM]	CC50 (LNCaP) [µM]	GI50 ([1]; read-out: GI50) [µM]	CC50 [1] [µM]	CC50 [2] [µM]	CC50 (SK-MEL-28) [µM]	LC50 (A549) [µM]	TGI (A549) [µM]	GI50 (A549) [µM]	GI50 (K562) [µM]	TGI (K562) [µM]	CC50 (K562) [µM]	GI50 (PANC-1) [µM]	TGI (PANC-1) [µM]	CC50 (PANC-1) [µM]	CC50 (HT-29) [µM]	CC50 (LoVo [3]) [µM]	CC50 (LoVo [4]) [µM]	other results
C/C=C1\NC(=O)[C@H](Cc2ccccc2)NC(=O)[C@@H](C(C)C)NC(=O)[C@@H]([C@H](C)CC)NC(=O)[C@H](NC(=O)[C@H](NC(=O)[C@H](CCC(=O)O)NC(=O)[C@H]2CCCN2C(=O)[C@H](NC(=O)[C@@H](NC(=O)[C@@H](NC(=O)[C@H](NC(=O)CCCC(C)C)C(C)C)[C@@H](C)O)C(C)C)C(C)C)[C@H](C)CC)[C@H](C)OC(=O)[C@H](C(C)C)NC1=O	10.2	1.88	3.13	4.36	1.95	3.2	3.54	1.98	22.6	8.95	1.09	3.32	4.2	2.9	2.5	2.54	2.6	4	1.35	3.59	TGI [1]: 2.53 µM; TGI [2]: 3.53 µM; GI50 ([2]; read-out: GI50): 3.54 µM; TGI (SK-MEL-28): 4.98 µM; GI50 (SK-MEL-28; read-out: GI50): 5.89 µM; GI50 (HT-29): 2.67 µM; TGI (HT-29): 3.26 µM; GI50 (LoVo [3]): 0.785 µM; TGI (LoVo [3]): 0.692 µM
C/C=C1\NC(=O)[C@H](Cc2ccccc2)NC(=O)[C@@H](C(C)C)NC(=O)[C@@H]([C@H](C)CC)NC(=O)[C@H](NC(=O)[C@H](NC(=O)[C@H](CCCN)NC(=O)[C@@H]2CCCN2C(=O)[C@H](NC(=O)[C@@H](NC(=O)[C@@H](NC(=O)[C@H](NC(=O)CC[C@@H](C)CC)C(C)C)[C@@H](C)O)C(C)C)C(C)C)[C@H](C)CC)[C@H](C)OC(=O)[C@H](C(C)C)NC1=O	1.43	–	–	1.63	–	0.525	0.549	1.62	6.78	–	–	–	–	2.18	–	–	2.04	6.76	0.794	1.87	CC50 (HeLa): 1.09 µM; LC50 (concentration giving 50% net cell kill) [5]: 0.986 µM
C/C=C1\NC(=O)[C@H](Cc2ccccc2)NC(=O)[C@@H](C(C)C)NC(=O)[C@@H]([C@H](C)CC)NC(=O)[C@H](NC(=O)[C@H](NC(=O)[C@H](CCCN)NC(=O)[C@H]2CCCN2C(=O)[C@H](NC(=O)CCCCCCCCCCCCC)C(C)C)[C@H](C)CC)[C@H](C)OC(=O)[C@H](C(C)C)NC1=O	17.9	7.21	8.1	8.02	–	5.33	5.19	1.87	2.65	–	–	3	3.47	3.39	2.45	2.4	2.16	6.89	3.98	5.37	–
C/C=C1\NC(=O)[C@H](Cc2ccccc2)NC(=O)[C@@H](C(C)C)NC(=O)[C@@H]([C@H](C)CC)NC(=O)[C@H](NC(=O)[C@H](NC(=O)[C@H](CCCN)NC(=O)[C@H]2CCCN2C(=O)[C@H](NC(=O)[C@@H](NC(=O)[C@@H](NC(=O)[C@H](NC(=O)CCCCC(C)(F)F)C(C)C)[C@@H](C)O)C(C)C)C(C)C)[C@H](C)CC)[C@H](C)OC(=O)[C@H](C(C)C)NC1=O	5.48	1.84	2.87	3.73	1.33	2.46	0.571	1.3	1.44	2.32	2.03	2.96	2.46	2.06	2.04	1.85	1.69	3.19	0.444	50.7	TGI (DU-145): 3.92 µM; GI50 (DU-145; read-out: GI50): 4.52 µM; TGI [1]: 1.54 µM; GI50 [2]: 0.751 µM; GI50 ([2]; read-out: GI50): 0.987 µM; GI50 (HT-29): 1.96 µM; TGI (HT-29): 2.51 µM; GI50 (LoVo [3]): 0.442 µM; TGI (LoVo [3]): 0.397 µM
C/C=C1\NC(=O)[C@H](Cc2ccccc2)NC(=O)[C@@H](C(C)C)NC(=O)[C@@H]([C@H](C)CC)NC(=O)[C@H](NC(=O)[C@H](NC(=O)[C@H](CCCN)NC(=O)[C@H]2CCCN2C(=O)[C@H](NC(=O)CCCC(C)C)C(C)C)[C@H](C)CC)[C@H](C)OC(=O)[C@H](C(C)C)NC1=O	22.3	9.85	9.97	8.89	–	6.04	6.21	2.5	2.87	–	–	3.48	3.51	3.54	2.92	2.66	2.45	7.47	4.32	5.84	–
C/C=C1\NC(=O)[C@H](Cc2ccccc2)NC(=O)[C@@H](C(C)C)NC(=O)[C@@H]([C@H](C)CC)NC(=O)[C@H](NC(=O)[C@H](NC(=O)[C@H](CCCN)NC(=O)[C@H]2CCCN2C(=O)[C@H](NC(=O)[C@@H](NC(=O)[C@@H](NC(=O)[C@H](NC(=O)Cc2ccc(C(F)(F)F)cc2)C(C)C)[C@@H](C)O)C(C)C)C(C)C)[C@H](C)CC)[C@H](C)OC(=O)[C@H](C(C)C)NC1=O	6.24	1.63	3.13	4.4	1	1.89	0.524	1.2	1.1	2.15	1.84	2.23	2.52	2.79	2.17	2.25	2.34	2.92	0.819	1.24	TGI (DU-145): 5.5 µM; GI50 (DU-145; read-out: GI50): 5.28 µM; GI50 [1]: 0.892 µM; GI50 [2]: 0.675 µM; GI50 ([2]; read-out: GI50): 0.866 µM; TGI (SK-MEL-28): 15.9 µM; GI50 (SK-MEL-28; read-out: GI50): 2.8 µM; GI50 (HT-29): 1.68 µM; TGI (HT-29): 2.3 µM; GI50 (LoVo [3]): 0.458 µM; TGI (LoVo [3]): 0.492 µM
C/C=C1\NC(=O)[C@H](Cc2ccc(F)cc2)NC(=O)[C@@H](C(C)C)NC(=O)[C@@H]([C@H](C)CC)NC(=O)[C@H](NC(=O)[C@H](NC(=O)[C@H](CCCN)NC(=O)[C@H]2CCCN2C(=O)[C@H](NC(=O)[C@@H](NC(=O)[C@@H](NC(=O)[C@H](NC(=O)CC[C@@H](C)CC)C(C)C)[C@@H](C)O)C(C)C)C(C)C)[C@H](C)CC)[C@H](C)OC(=O)[C@H](C(C)C)NC1=O	0.893	0.514	0.62	0.747	0.812	0.381	0.649	0.953	1.04	1.03	1.01	–	–	–	1.46	1.53	1.58	0.479	0.33	0.512	GI50 (DU-145): 0.893 µM; GI50 (DU-145; read-out: GI50): 0.891 µM; GI50 [1]: 0.558 µM; GI50 [2]: 0.791 µM; GI50 ([2]; read-out: GI50): 0.971 µM; TGI (SK-BR-3): 0.448 µM; GI50 (SK-BR-3): 0.519 µM; CC50 (SK-BR-3): 0.389 µM; GI50 (SK-MEL-28): 0.819 µM; GI50 (SK-MEL-28; read-out: GI50): 0.699 µM; GI50 (HT-29): 0.452 µM; TGI (HT-29): 0.462 µM; GI50 (LoVo [3]): 0.393 µM; TGI (LoVo [3]): 0.361 µM; GI50 (LoVo [4]): 0.413 µM; TGI (LoVo [4]): 0.46 µM; CC50 (HeLa): 2.82 µM; GI50 [5]: 0.737 µM; LC50 (concentration giving 50% net cell kill) [5]: 0.837 µM; TGI [5]: 0.786 µM
C/C=C1\NC(=O)[C@H](Cc2c(F)c(F)c(F)c(F)c2F)NC(=O)[C@@H](C(C)C)NC(=O)[C@@H]([C@H](C)CC)NC(=O)[C@H](NC(=O)[C@H](NC(=O)[C@H](CCCN)NC(=O)[C@H]2CCCN2C(=O)[C@H](NC(=O)[C@@H](NC(=O)[C@@H](NC(=O)[C@H](NC(=O)CC[C@@H](C)CC)C(C)C)[C@@H](C)O)C(C)C)C(C)C)[C@H](C)CC)[C@H](C)OC(=O)[C@H](C(C)C)NC1=O	1	0.504	0.681	0.778	2.07	1.1	1.15	1.12	1.27	1.53	1.85	–	–	–	2.11	3.42	2.81	0.256	0.386	0.374	TGI (DU-145): 1.17 µM; GI50 (DU-145; read-out: GI50): 1.37 µM; TGI [1]: 1.74 µM; TGI (SK-BR-3): 0.492 µM; GI50 (SK-BR-3): 0.556 µM; CC50 (SK-BR-3): 0.435 µM; TGI (SK-MEL-28): 1.2 µM; GI50 (SK-MEL-28; read-out: GI50): 1.28 µM; GI50 (HT-29): 1.09 µM; TGI (HT-29): 1.74 µM; GI50 (LoVo [3]): 0.469 µM; TGI (LoVo [3]): 0.426 µM; GI50 (LoVo [4]): 0.496 µM; TGI (LoVo [4]): 0.432 µM; CC50 (HeLa): 1.3 µM; GI50 [5]: 1.45 µM; LC50 (concentration giving 50% net cell kill) [5]: 0.983 µM; TGI [5]: 1.2 µM

— ChEMBL document CHEMBL1156597, “Structure-activity relationship of kahalalide F synthetic analogues” (J Med Chem, 2008)
